Measurements from different studies.
Protocols differ between the studies behind these lines.
Cell line: A549
Effect on: cell growth or viability

CCCn1cnc2ccc(-c3ccc(N4CCCCCCC4=O)nc3)cc2c1=O — IC50 (CCK-8; 72 h): > 10 µM
O=C(Nc1cc(C(F)(F)F)cc(C(F)(F)F)c1)Nc1nc2cc(-c3ccc4ncn(Cc5ccccc5)c(=O)c4c3)ccc2s1 — IC50 (MTT; 72 h): 5.37 µM
CNC(=S)N/N=C/c1cccc2cc3ccccc3nc12 — IC50 (MTT; 48 h): 26.9 µM
COc1cccc2c1C(=O)c1c(O)c3c(c(O)c1C2=O)C[C@@](O)(C(=O)CO)C[C@@H]3O[C@H]1C[C@H](N)[C@H](O)[C@H](C)O1 — IC50 (MTT): 0.307 µM
CCCNC(=S)N/N=C/c1cccc2cc3ccccc3nc12 — IC50 (MTT; 48 h): > 50 µM
CCCCC(=O)Nc1ccc(-c2ccc3ncn(CCC)c(=O)c3c2)cn1 — IC50 (CCK-8; 72 h): 0.11 µM
CCC(=O)Nc1nc2cc(-c3ccc4ncn(Cc5ccccc5)c(=O)c4c3)ccc2s1 — IC50 (MTT; 72 h): > 20 µM
CC(C)c1ccc(/C=C2\N=C(SCC(=O)O)N(c3ccccc3)C2=O)cc1 — IC50 (MTT): 57.4 µg/mL
Cc1cc(C)cc(NC(=O)Nc2nc3cc(-c4ccc5ncn(Cc6ccccc6)c(=O)c5c4)ccc3s2)c1 — IC50 (MTT; 72 h): > 20 µM
CC(=O)O[C@@]12CO[C@@H]1C[C@H](O)[C@@]1(C)C(=O)[C@H](O)C3=C(C)[C@@H](OC(=O)[C@H](O)[C@@H](NC(=O)OC(C)(C)C)c4ccccc4)C[C@@](O)([C@@H](OC(=O)c4ccccc4)[C@H]21)C3(C)C — IC50 (MTT; 24 h): > 60 µg/mL
COc1cccc(NC(=O)Nc2nc3cc(-c4ccc5ncn(CCC6CCCCC6)c(=O)c5c4)ccc3s2)c1 — IC50 (MTT; 72 h): 1.27 µM
CN(C)c1ccc(CNc2ccc(C(=O)O)cc2)cc1 — IC50 (resazurin; 72 h): > 100 µM
C/C(=N\CCNCC/N=C(\C)c1c(O)c2ccccc2oc1=O)c1c(O)c2ccccc2oc1=O — IC50 (MTT; 48 h): 8.75 µM
COC(=O)c1cc(C(C)=NNc2nc(-c3cccc4cc[nH]c34)cs2)ccc1O — IC50 (MTT; 96 h): 92.3 µM
NNc1nc2c(Cl)cc(Cl)cc2c(=O)n1-c1ccc(Cl)cc1 — IC50 (MTT; 48 h): 25.9 µM
CCCn1cnc2ccc(-c3ccc(NC(=O)CC)nc3)cc2c1=O — IC50 (CCK-8; 72 h): 2.35 µM
OC1CCN(c2ccc(/C=N/NC(=S)NC3CCCCC3)cc2)CC1 — IC50 (MTT; 24 h): 3.83 µM
O=C(Cn1cc(COc2ncnc3[nH]cnc23)nn1)NCc1ccc(Cl)cc1 — IC50 (MTT): 15.3 µM
C/C(=N\N=C(/C)c1c(O)c2ccccc2oc1=O)c1c(O)c2ccccc2oc1=O — IC50 (MTT; 48 h): 39.5 µM
CN(C)CCn1cnc2ccc(-c3ccc4sc(NC(=O)Nc5ccc(F)cc5)nc4c3)cc2c1=O — IC50 (MTT; 72 h): 0.98 µM
Cc1cc(NS(=O)(=O)c2ccc(NC(=O)/C(C#N)=C/c3ccncc3)cc2)no1 — IC50 (MTT; 48 h): 196 µM
NNc1nc2ccc(Br)cc2c(=O)n1-c1ccccc1 — IC50 (MTT; 48 h): 53.5 µM
COc1ccccc1CNc1ccc(C(=O)O)cc1 — IC50 (resazurin; 72 h): > 100 µM
Cc1ccc(NNc2nc3c(Cl)cc(Cl)cc3c(=O)n2-c2ccccc2)cc1 — IC50 (MTT; 48 h): > 200 µM
CCCC(=O)Nc1ccc(-c2ccc3ncn(CCC)c(=O)c3c2)cn1 — IC50 (CCK-8; 72 h): 0.46 µM
CNC(=O)c1cc(Oc2ccc(NC(=O)Nc3ccc(Cl)c(C(F)(F)F)c3)cc2)ccn1 — IC50 (MTT; 48 h): 12.2 µM
CC(C)[C@@H]1NC(=O)[C@@H](CCCNC(=N)N)NC(=O)[C@H]([C@@H](C)O)NC(=O)[C@@H](CCCN)NC(=O)[C@H](Cc2ccc(O)cc2)NC(=O)[C@@H](Cc2ccccc2)NC1=O — IC50 (ATP luminescence): > 100 µM
O=C(Nc1ccc(Cl)cc1)Nc1nc2cc(-c3ccc4ncn(CCN5CCOCC5)c(=O)c4c3)ccc2s1 — IC50 (MTT; 72 h): > 20 µM
O=C(O)c1ccc(NCc2cccc([N+](=O)[O-])c2)cc1 — IC50 (resazurin; 72 h): > 100 µM
CCCn1cnc2ccc(-c3ccc(NC(=O)CC(C)CC)nc3)cc2c1=O (centres unmarked) — IC50 (CCK-8; 72 h): 1.49 µM
OC1CCN(c2ccc(/C=N/NC(=S)Nc3ccccc3)cc2)CC1 — IC50 (MTT; 24 h): 3.77 µM
NS(=O)(=O)c1ccc(-n2nc(-c3nnc(S)o3)cc2-c2ccccc2)cc1 — IC50 (fluorescence; 48 h): 26.9 µM
C/C(=N/NC(=O)c1cn(-c2ccccc2)nc1-c1ccc(Br)cc1)c1c(O)cc(C)oc1=O — IC50 (MTT; 48 h): 140 µM
CC(=NNC(=O)c1cc(-c2ccccc2)n(-c2ccc(S(N)(=O)=O)cc2)n1)c1ccc(Br)cc1 — IC50 (fluorescence; 48 h): 25.9 µM
CCCn1cnc2ccc(-c3ccc(NC(=O)c4ccccc4)nc3)cc2c1=O — IC50 (CCK-8; 72 h): 0.12 µM
O=C(NCCc1ccccc1)Nc1nc2cc(-c3ccc4ncn(CCN5CCOCC5)c(=O)c4c3)ccc2s1 — IC50 (MTT; 72 h): 4.92 µM
COc1cc(CNc2ccc(C(=O)O)cc2)ccc1O — IC50 (resazurin; 72 h): > 100 µM
O=C(Nc1nc2cc(-c3ccc4ncn(Cc5ccccc5)c(=O)c4c3)ccc2s1)NC1CCCCC1 — IC50 (MTT; 72 h): 12.2 µM
O=C(C=Cc1ccc(OCCCCOc2ccc(C=CC(=O)c3cccs3)cc2)cc1)c1cccs1 — IC50 (MTT; 48 h): 232 µM
O=C(Nc1ccc(-c2ccc3ncn(Cc4ccccc4)c(=O)c3c2)cn1)C1CC1 — IC50 (CCK-8; 72 h): > 10 µM
CC1=CC(=O)C(C(C)C)=CC1=O — IC50 (SRB; 48 h): 11.1 µM
CNC(=O)c1cc(Oc2ccc(NC(=O)Nc3ccc(Cl)c(C(F)(F)F)c3)cc2)ccn1 — IC50 (MTT; 24 h): 2.92 µM
CCCCC(=O)Nc1ccc(-c2ccc3ncn(CCCC)c(=O)c3c2)cn1 — IC50 (CCK-8; 72 h): 0.87 µM
CN(C)c1ccc(Nc2nc(-c3ccncc3)nc3c2CC(N)CC3)cc1 (centres unmarked) — IC50 (MTT): 17.1 µM
